Measurements from different studies.
Each line is one published result; the experiments were not run side by side.
Target: Serine/threonine-protein kinase PAK 2 (PAK2, Homo sapiens, UniProt Q13177)

Cc1cnc(Nc2ccc(C(=O)N3CCC(N4CCCC4)CC3)cc2)nc1-c1cc2ccccc2s1 — remaining binding (binding, competition with immobilised ligand; 1 µM): 76%
F[C@@H]1CCN(c2nccc(-c3cnn4ncccc34)n2)C1 — remaining binding (binding; 1 µM): 100%
O=C(NCCCN1CCOCC1)c1ccc(Nc2nccc(-c3cc4ccccc4s3)n2)cc1 — remaining binding (binding, competition with immobilised ligand; 1 µM): 100%
CCCCN(CCCC)C(=O)CN1C[C@@H](c2cc(OC)c3c(c2)OCO3)[C@H](C(=O)O)[C@H]1CC(C)(C)CCC — remaining binding (cell-free assay, competition with immobilised ligand; 1 µM): 83.5%
O=C(Nc1c[nH]nc1C(=O)NC1CCNCC1)c1cc(F)cc(F)c1 — remaining binding (binding, competition with immobilised ligand; 1 µM): 100%
N#Cc1ccccc1CSc1nnc2c(n1)[nH]c1ccccc12 — remaining binding (binding, competition with immobilised ligand; 10 µM): 88%
C[C@@H]1CN(c2ccc3ncc(-c4ccc5[nH]nc(C6CC6)c5c4)n3n2)C[C@H](C)O1 — remaining binding (binding, competition with immobilised ligand; 0.5 µM): 55%
C[C@@]1(Cc2ccc(C#N)cc2)C(=O)N(c2cc(Cl)cc(Cl)c2)c2ncc(C(=O)NC3(c4nc(C5CCC5)no4)CC3)n21 — remaining binding (cell-free assay, competition with immobilised ligand; 1 µM): 64%
CCN1CCN(Cc2ccc(C(=O)Nc3ccc(C)c(Oc4ccc5c(c4)CC(=O)N5)c3)cc2C(F)(F)F)CC1 — remaining binding (binding, competition with immobilised ligand; 1 µM): 100%
CNC(=O)[C@@H]1CC[C@@H](n2c(-c3ccc4cnccc4c3)nc3ccc(C(=O)NCc4cccc(C(N)=O)c4)cc32)C1 — remaining binding (binding, competition with immobilised ligand; 1 µM): 96%
CCS(=O)(=O)c1cc2cc(C[C@@](O)(CC(C)(C)c3ccc(F)cc3C(N)=O)C(F)(F)F)[nH]c2cn1 — remaining binding (cell-free assay, competition with immobilised ligand; 1 µM): 94%
CN(C)c1nccc(-c2cnn3ncccc23)n1 — remaining binding (binding; 1 µM): 64%
CN(C(=O)c1ccccc1)c1cc(N(C)c2ccc3c(c2)CCc2ccc(C(=O)NCCN4CCOCC4)cc2C3=O)ccc1F — remaining binding (cell-free assay, competition with immobilised ligand; 1 µM): 63%
CC1CCCN1c1nccc(-c2cnn3ncccc23)n1 (stereo not shown) — remaining binding (binding; 1 µM): 100%
CNCc1ccccc1-c1csc([C@@H](C)Nc2nc(C)nc3cc(OC)c(OC)cc23)c1 — remaining binding (cell-free assay, competition with immobilised ligand; 1 µM): 88%
COc1ccnn2ncc(-c3ccnc(N(C)C)n3)c12 — remaining binding (binding; 1 µM): 78%
